Results taken from paper PMC3384716 (Steroids, 2012).

Experiments:
PR = target: T1, PR (Homo sapiens, UniProt P06401); assay: PR reporter gene assay; assay type: cell-based
T1 sequence (P06401 165-933 limits assumed): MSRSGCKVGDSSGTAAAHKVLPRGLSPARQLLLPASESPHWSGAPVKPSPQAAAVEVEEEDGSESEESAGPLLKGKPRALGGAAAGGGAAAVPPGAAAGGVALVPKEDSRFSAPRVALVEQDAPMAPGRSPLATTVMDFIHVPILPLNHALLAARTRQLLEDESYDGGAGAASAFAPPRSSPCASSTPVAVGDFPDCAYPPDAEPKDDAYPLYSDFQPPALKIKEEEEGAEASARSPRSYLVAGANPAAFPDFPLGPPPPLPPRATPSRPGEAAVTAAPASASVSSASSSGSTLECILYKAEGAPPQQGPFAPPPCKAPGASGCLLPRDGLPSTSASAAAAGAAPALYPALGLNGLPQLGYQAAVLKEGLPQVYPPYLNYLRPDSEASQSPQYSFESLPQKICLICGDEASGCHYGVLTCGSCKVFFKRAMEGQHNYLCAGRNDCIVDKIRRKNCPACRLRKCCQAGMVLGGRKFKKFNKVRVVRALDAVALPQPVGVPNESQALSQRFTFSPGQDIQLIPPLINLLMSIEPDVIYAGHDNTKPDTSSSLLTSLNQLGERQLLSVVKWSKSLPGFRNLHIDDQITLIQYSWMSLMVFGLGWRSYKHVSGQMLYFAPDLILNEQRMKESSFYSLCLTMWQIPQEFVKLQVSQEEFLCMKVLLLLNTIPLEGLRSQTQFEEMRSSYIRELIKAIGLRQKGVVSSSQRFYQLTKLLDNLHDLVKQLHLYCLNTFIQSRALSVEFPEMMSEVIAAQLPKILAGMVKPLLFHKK

ER = target: T2, ER (Homo sapiens, UniProt P03372); assay: ER reporter gene assay; assay type: cell-based; details: 10 μM compound, 5 nM estradiol, 24 h; % of maximal luciferase activity (100%)
T2 sequence (P03372 1-595): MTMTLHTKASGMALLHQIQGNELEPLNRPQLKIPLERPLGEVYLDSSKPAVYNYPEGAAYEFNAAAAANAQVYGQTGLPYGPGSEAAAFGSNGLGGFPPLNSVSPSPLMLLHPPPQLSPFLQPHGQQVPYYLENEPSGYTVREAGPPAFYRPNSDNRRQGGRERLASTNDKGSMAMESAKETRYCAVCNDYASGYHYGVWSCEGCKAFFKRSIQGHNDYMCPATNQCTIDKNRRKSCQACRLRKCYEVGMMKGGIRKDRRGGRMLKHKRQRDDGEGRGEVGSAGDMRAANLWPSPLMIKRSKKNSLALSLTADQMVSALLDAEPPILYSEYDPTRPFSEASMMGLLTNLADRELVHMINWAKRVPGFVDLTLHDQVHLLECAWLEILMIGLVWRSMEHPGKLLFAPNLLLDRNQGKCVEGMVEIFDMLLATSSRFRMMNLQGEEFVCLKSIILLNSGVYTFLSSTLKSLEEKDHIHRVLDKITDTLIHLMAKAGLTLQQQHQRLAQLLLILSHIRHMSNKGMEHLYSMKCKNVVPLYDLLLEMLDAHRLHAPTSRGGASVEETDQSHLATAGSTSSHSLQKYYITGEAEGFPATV

[1] = test system: endogenous PR-regulated alkaline phosphatase activity in T47D breast cancer cells; assay: Progesterone-induced alkaline phosphatase assay in T47D cells; assay type: cell-based, human; details: by 5 μM
Outline: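 T47D cells were moved to phenol red-free medium with 10% charcoal-dextran FBS four days ahead. Cells were seeded overnight, then treated 24 h with 2.5 nM progesterone ± test compound in DMSO. Supernatant assayed with CSPD/diethanolamine pH 9.5 buffer, 1 h at RT, luminescence (542 nm). Untreated-compound activity = 100%; ≥3 experiments, mean ± SEM.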

[2] = target: purified luciferase protein (Photinus pyralis, UniProt P08659); assay: Enzyme inhibition assay with purified luciferase protein; assay type: biochemical; details: 0.05 ng pure luciferase protein, 10 μM compound
Outline: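 Purified firefly luciferase was used at a final 0.01 ng/μl in OneGlo buffer, with test compound diluted to 10 μM in buffer. After adding BrightGlo luciferase reagent, samples were held 5 min and luminescence measured.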

[3] = target: T3, alkaline phosphatase (AlkP) (Homo sapiens, UniProt P05186); assay: Direct alkaline phosphatase inhibition in cell lysates; assay type: biochemical; details: lysates of progesterone-treated cells, 10 μM compound, 15 minutes
T3 sequence (P05186 18-524): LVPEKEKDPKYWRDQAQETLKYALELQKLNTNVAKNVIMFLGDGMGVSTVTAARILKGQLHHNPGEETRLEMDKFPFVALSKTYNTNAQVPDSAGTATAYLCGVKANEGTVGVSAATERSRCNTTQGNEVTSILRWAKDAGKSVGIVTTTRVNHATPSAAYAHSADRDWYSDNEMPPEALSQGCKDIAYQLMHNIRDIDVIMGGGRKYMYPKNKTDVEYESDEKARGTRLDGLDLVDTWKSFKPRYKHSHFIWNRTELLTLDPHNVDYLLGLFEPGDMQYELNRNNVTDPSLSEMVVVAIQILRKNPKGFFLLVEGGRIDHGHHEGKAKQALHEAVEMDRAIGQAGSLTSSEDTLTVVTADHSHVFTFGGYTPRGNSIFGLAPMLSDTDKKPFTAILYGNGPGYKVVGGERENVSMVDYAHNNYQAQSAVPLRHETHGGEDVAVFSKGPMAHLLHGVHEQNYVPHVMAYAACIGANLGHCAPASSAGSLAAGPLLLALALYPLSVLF
Outline: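 Lysates of cells given 2.5 nM progesterone to induce AlkP were aliquoted and exposed to 10 μM test compound for 15 min. Then added: buffer of 100 mM diethanolamine pH 9.5, 1 mM MgCl2, 0.4 mM CSPD chemiluminescent substrate and 1X Emerald II enhancer. After 1 h at room temperature, luminescence was read.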

[4] = test system: alkaline phosphatase mRNA; assay: qRT-PCR of progesterone-induced alkaline phosphatase mRNA; assay type: cell-based, human; details: 10 nM P, 24 h
pS2 mRNA = assay: qRT-PCR of 17β-estradiol-induced pS2 mRNA; assay type: cell-based; details: 2 hours; compound 51 at 5 μM
[5] = target: T4, purified full length recombinant human PR-B (Homo sapiens, UniProt P06401); assay: Competitive radiometric receptor binding assay
T4 sequence (P06401 1-933): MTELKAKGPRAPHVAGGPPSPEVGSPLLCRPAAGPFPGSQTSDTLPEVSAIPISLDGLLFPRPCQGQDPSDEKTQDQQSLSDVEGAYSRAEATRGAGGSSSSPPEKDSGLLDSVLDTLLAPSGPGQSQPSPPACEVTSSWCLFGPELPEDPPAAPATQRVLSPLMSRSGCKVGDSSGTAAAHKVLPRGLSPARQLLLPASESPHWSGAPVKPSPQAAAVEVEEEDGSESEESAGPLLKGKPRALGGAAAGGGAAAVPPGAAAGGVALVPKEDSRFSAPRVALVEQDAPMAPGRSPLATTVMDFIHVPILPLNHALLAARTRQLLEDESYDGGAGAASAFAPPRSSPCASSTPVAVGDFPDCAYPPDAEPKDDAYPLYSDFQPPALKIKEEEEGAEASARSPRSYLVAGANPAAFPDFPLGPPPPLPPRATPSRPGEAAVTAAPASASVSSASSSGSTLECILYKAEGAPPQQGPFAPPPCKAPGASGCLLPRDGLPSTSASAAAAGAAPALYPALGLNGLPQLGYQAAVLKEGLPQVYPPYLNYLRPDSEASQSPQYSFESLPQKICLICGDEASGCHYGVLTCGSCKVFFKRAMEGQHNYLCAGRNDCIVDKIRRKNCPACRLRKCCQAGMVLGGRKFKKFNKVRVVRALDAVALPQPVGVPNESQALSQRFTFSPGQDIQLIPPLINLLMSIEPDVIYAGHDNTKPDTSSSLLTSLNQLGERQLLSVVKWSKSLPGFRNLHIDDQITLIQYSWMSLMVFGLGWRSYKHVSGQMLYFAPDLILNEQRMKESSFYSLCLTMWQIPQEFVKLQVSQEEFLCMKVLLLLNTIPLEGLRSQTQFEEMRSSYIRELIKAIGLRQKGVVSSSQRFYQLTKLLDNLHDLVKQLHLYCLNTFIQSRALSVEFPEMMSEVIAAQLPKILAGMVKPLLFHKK

purified luciferase protein, sequence (P08659 whole entry): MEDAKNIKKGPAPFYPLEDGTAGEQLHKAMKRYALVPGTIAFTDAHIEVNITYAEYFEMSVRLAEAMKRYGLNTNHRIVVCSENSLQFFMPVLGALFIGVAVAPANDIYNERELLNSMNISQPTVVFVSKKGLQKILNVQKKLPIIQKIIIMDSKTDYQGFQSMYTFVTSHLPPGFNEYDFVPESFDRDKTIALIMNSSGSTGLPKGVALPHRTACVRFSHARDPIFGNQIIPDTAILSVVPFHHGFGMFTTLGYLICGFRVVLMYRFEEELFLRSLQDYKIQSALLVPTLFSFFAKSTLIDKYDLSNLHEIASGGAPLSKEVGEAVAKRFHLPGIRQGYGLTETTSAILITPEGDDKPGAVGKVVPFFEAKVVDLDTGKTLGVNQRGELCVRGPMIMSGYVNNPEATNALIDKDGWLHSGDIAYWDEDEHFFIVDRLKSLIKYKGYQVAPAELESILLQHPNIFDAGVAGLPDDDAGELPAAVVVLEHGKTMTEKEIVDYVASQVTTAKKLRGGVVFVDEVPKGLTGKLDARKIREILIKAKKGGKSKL

## CCC(CC)CSc1nc2c([nH]1)c(=S)n(C)c(=O)n2C [Compound 51, 6-thio-8-(2-ethylbutyl)thiotheophylline]
PR; concentrations of 30 μM and higher
  agonist activity: no observed agonist activity
PR; same T47D cells, same MMTV-luciferase reporter
  fold more potent inhibitor of PR than GR: 6.1 fold
ER
  Reporter Assay (% Activity) ER: 54%
[1]
  inhibition of progesterone-induced AlkP activity at 5 μM: complete inhibition
[2]
  direct inhibition of luciferase enzymatic activity: did not inhibit
[3]
  direct inhibition of alkaline phosphatase activity in lysates: failed to significantly inhibit activity
[4]; 5 μM compound
  inhibition of progesterone induction of AlkP mRNA: 74%
[4]; 10 μM compound
  inhibition of progesterone induction of AlkP mRNA (in words): completely blocked
pS2 mRNA
  effect on 17β-estradiol induction of pS2 mRNA: no effect
[5]; 10 nM tritiated R5020, 10 nM PR-B, 18-24 h at 0°C
  fold weaker binding to PR than R5020: 4,700 fold
[5]; at functionally significant concentrations
  ability to compete with radio-labeled R5020 for binding to PR: little or no ability to compete
